# “Also recorded” adds a separate entry of the source. Read-outs that look alike come from different tables or passages of the source.
# Tests used:
# [1] = Serum pharmacokinetics of THC and metabolites after inhaled or i.p. THC; format: in vivo, female Sprague Dawley rats
# [2] = system: female Sprague Dawley rats; assay: Locomotor activity in OpenField arena after i.p. or inhaled THC; format: in vivo, rat; conditions: for vertical plane entries (rearing), total: 45 minute session
# Procedure, shortened: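 Separate cohort of adult female rats (n=15): habituation session, then five vehicle or THC days, each 3 days apart. Dosing was 2 mg/kg i.p., or 10 min vapour exposure (0.25 mL of 40 or 160 mg/mL; 0.19 or 0.76 mg/kg). Rats entered the arena immediately for 45 min, n=10–15 per group. Analysis: two-way RM ANOVA (time × treatment), Sidak or Tukey post hoc.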
# [3] = system: rodents; conditions: i.p. injected THC; cited from earlier work
# [4] = cited from earlier work
# [5] = cited from earlier work; remark: listed apart in the source
# [6] = female, Sprague Dawley, rat, serum, inhaled or intranasal, 0.19 mg/kg
# [7] = female, Sprague Dawley, rat, serum, inhaled or intranasal, 0.76 mg/kg
# [8] = female, Sprague Dawley, rat, serum, ip, 2 mg/kg
# [9] = 0.19 mg/kg vaporized/inhaled THC (0.25 mL of 40 mg/mL, 10 min exposure), serum
# [10] = 0.76 mg/kg vaporized/inhaled THC (0.25 mL of 160 mg/mL, 10 min exposure), serum
# [11] = 2 mg/kg THC i.p., serum, female Sprague Dawley rats
molecule,measurement,setting,value
"CCCCCc1cc(O)c2c(c1)OC(C)(C)[C@@H]1CCC(C)=C[C@@H]21 [THC, delta-9-tetrahydrocannabinol]",Vss (volume of distribution at steady state),[1]; 0.19 mg/kg vaporized,8.6 L/kg
same,Vss (volume of distribution at steady state),[1]; 0.76 mg/kg vaporized,24.4 L/kg
same,AUC(0-inf),[1]; [6],87 ng·h/mL
same,CL/F,[1]; [6],38.3 mL/min/kg
same,Cmax,[1]; [6],43.3 ng/mL
same,Tmax,[1]; [6],10 min
same,Vd/F,[1]; [6],7.4 L/kg
same,half-life,[1]; [6],132 min
same,k el,[1]; [6],8.33e-05 s⁻¹
same,AUC(0-inf),[1]; [7],94.4 ng·h/mL
same,CL/F,[1]; [7],142 mL/min/kg
same,Cmax,[1]; [7],71.6 ng/mL
same,Tmax,[1]; [7],5 min
same,Vd/F,[1]; [7],33 L/kg
same,half-life,[1]; [7],162 min
same,k el,[1]; [7],8.33e-05 s⁻¹
same,AUC(0-inf),[1]; [8],364 ng·h/mL
same,CL/F,[1]; [8],91.7 mL/min/kg
same,Cmax,[1]; [8],108 ng/mL
same,Tmax,[1]; [8],10 min
same,Vd/F,[1]; [8],26.9 L/kg
same,half-life,[1]; [8],204 min
same,k el,[1]; [8],5.56e-05 s⁻¹
same,fold-change of Cmax values,[1]; increasing inhaled THC dose from 0.19 mg/kg to 0.76 mg/kg,1.6 fold
same,"vertical plane entries (rearing), total",[2]; 0.19 mg/kg INH THC vs vehicle,Significantly reduced; also recorded: significantly decreased; also recorded: reduced rearing activity
same,floor plane distance,"[2]; 0.76 mg/kg inhaled THC vs vehicle, at 20 minutes",significantly higher; also recorded: slightly heightened locomotion
same,horizontal distance traveled or altered thigmotaxis,"[2]; 0.76 mg/kg inhaled THC, over a 45-minute period",minimal effect
same,center distance travelled,"[2]; 0.76 mg/kg vaporized THC vs vehicle, at 20 minutes",significantly higher; also recorded: increased center distance travelled
same,"vertical plane entries (rearing), total",[2]; 2 mg/kg i.p. THC vs vehicle,Significantly reduced; also recorded: significant reduction; also recorded: reduced rearing activity
same,"margin distance, post-hoc comparisons",[2]; vaporized THC 0.19 or 0.76 mg/kg vs vehicle,no significant post-hoc comparisons
same,dose at which horizontal locomotion is affected,[3],≥ 15 mg/kg
same,plasma concentration Cmax,[4]; human clinical study at a similar dose,73.81 ± 63.09 ng/mL
same,plasma Cmax values across individual subjects,"[4]; human, 6 subjects given the same dose of THC under the same regime",70 to 280 ng/mL
same,mean Cmax of THC,"[4]; human, acute THC inhalation, whole blood, lowest mean across studies",4 ng/mL
same,mean Cmax ranges in clinical studies,"[4]; human, smoked or vaped cannabis at similar doses",4 to 162 ng/mL
same,time of peak THC brain levels,"[5]; after THC inhalation in males, ref 35 (Hložek et al.)",15 min
same,mean Cmax levels of THC,"[5]; female Sprague Dawley rats, 5 minutes post-30 minute inhalation of 200 mg/mL THC",303 ng/mL
same,time of peak THC brain levels,[5]; ref 26 (Baglot et al.),30 min
11-hydroxy-delta-9-tetrahydrocannabinol [11-OH-THC],Tmax,"[1]; 0.19 mg/kg vaporized THC, time after conclusion of inhalation",5 min
same,Cmax (maximum serum concentration),[1]; [9],14.4 ± 1.4 ng/mL
same,Tmax,"[1]; 0.76 mg/kg vaporized THC, time after conclusion of inhalation",5 min
same,Cmax (maximum serum concentration),[1]; [10],35.6 ± 7.4 ng/mL
same,Cmax (maximum serum concentration),[1]; [11],84.2 ± 19.3 ng/mL
same,Tmax,"[1]; 2 mg/kg THC i.p., time post-injection",20 min
same,metabolite level relative to THC,"[4]; human, acute inhalation, % of THC",up to 30%
"CCCCCc1cc(O)c2c(c1)OC(C)(C)C1CCC(C(=O)O)=CC21 (stereo not shown) [THC-COOH, 11-nor-9-carboxy-delta-9-tetrahydrocannabinol]",Cmax (maximum serum concentration),[1]; [9],20.9 ± 4.1 ng/mL
same,Cmax (maximum serum concentration),[1]; [10],19.9 ± 2.2 ng/mL
same,Cmax (maximum serum concentration),[1]; [11],87.0 ± 21.8 ng/mL
same,time detectable in the bloodstream after administration,[4]; humans,≥ 7 days
